From ChEMBL document CHEMBL5678801, “A benzothiophene inhibitor of mitogen-activated protein kinase-activated protein kinase 2 inhibits tumor necrosis factor alpha production and has oral anti-inflammatory efficacy in acute and chronic models of inflammation” (J Pharmacol Exp Ther, 2010) come the findings set out here.

Data set [1] can be described thus: Inhibition of IL-8 production in LPS induced human Whole blood cell preincubated with compound for 1 hr followed by LPS induction and measured after 16 hrs. The class given is functional, cell-based. The method, boiled down: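 Human whole blood was stimulated ex vivo with LPS 100 ng/ml. Plasma cytokines were read by MSD 4-plex: TNFα at 4 h; IL-1β, IL-6 and IL-8 at 16 h. Data are means ±S.E.M. of two independent experiments in duplicate, three donors. IC50 by 4-parameter nonlinear regression.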

Data set [2] addresses MAP kinase-activated protein kinase 2 (Homo sapiens, UniProt P49137).
Data set [3] in a line: Plasma concentration in po dosed LPS-induced Lewis rat model at ED80 concentration measured after 5.5 hrs of initial dose by LC-MS/MS analysis. The class given is ADME, organism-based. In outline:
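Male Lewis rats (225-250 g, 5 per group) were fasted 18 h, then dosed orally at 0.2-60 mg/kg as a suspension in 0.5% methylcellulose/0.025% Tween 20. LPS 1 mg/kg was given i.v. 4 h later. Blood was taken by cardiac puncture 90 min after LPS. Serum TNFα was read by ELISA and drug by LC-MS/MS, three independent experiments. 4-parameter fit. Unbound values were corrected with measured rat plasma protein binding.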

Data set [4] addresses Receptor-interacting serine/threonine-protein kinase 2 (Homo sapiens, UniProt O43353). As to the kind of experiment: Inhibition of RIPK2 (unknown origin). In outline:
(§1)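 Kinase panel: 200 kinases were first screened at 1 μM inhibitor for percent inhibition. Those above 50% inhibition were then titrated for IC50. MgATP was fixed at the Km(app) determined for each enzyme.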

Data set [5] is described as follows: Inhibition of TNFalpha production in LPS induced human Whole blood cell preincubated with compound for 1 hr followed by LPS induction and measured after 4 hrs. Type of data set: functional, cell-based. The method, boiled down:
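Human whole blood was stimulated with LPS 100 ng/ml for 4 h. Plasma TNFα was read by MSD kit. Three separate experiments in duplicate, mean ±S.E.M. IC50 by 4-parameter nonlinear regression.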

The target in data set [6] is T1, Tyrosine-protein kinase receptor UFO (Homo sapiens, UniProt P30530).
T1 sequence (P30530 whole entry): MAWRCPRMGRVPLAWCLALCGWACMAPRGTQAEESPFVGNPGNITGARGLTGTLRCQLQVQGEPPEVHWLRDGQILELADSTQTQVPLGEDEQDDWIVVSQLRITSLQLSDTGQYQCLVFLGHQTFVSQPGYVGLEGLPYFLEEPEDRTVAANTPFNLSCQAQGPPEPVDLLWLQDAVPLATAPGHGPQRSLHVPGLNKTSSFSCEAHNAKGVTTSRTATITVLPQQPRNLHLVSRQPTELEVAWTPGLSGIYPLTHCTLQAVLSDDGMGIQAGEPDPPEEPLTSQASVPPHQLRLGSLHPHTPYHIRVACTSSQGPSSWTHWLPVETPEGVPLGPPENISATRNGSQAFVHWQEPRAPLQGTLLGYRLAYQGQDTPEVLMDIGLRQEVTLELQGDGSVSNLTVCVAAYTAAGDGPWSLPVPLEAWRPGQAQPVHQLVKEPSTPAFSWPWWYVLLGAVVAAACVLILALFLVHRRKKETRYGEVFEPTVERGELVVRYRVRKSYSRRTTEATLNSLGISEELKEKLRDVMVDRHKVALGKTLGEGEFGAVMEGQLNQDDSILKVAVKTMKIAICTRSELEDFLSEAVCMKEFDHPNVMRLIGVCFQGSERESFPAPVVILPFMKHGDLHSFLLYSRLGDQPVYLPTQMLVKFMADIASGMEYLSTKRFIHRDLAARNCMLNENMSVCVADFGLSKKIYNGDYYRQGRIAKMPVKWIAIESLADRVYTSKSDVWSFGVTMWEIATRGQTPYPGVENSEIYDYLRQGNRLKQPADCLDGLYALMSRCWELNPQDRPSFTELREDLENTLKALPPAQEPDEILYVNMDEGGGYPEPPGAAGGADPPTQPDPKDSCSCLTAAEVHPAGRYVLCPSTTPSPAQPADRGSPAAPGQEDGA
Description: Inhibition of Axl (unknown origin). The method, boiled down: as §1

A short description of data set [7]: Oral bioavailability in Sprague-Dawley rat at 3 mg/kg measured upto 24 hrs by […] analysis. Particulars: in vivo. Type of data set: ADME, organism-based. In outline: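 Male Sprague-Dawley rats (275-300 g), carotid-catheterized and acclimated overnight. Dosing was i.v. at 1 mpk (n=2) in 70% saline/20% PEG-400/10% ethanol, or oral at 3 mpk (n=3) as a suspension in 0.5% HPMC/Tween. Plasma drug was measured by LC-MS/MS. Cmax and Tmax were read from individual profiles. t½ came from the terminal log-linear slope and AUC by the linear trapezoidal rule. CL = dose/AUC0-∞, Vdss = CL×MRT, F = dose-normalized AUC po/iv.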

Data set [8] can be described thus: Inhibition of MK2 activity in LPS induced human Whole blood cell preincubated with compound for 1 hr followed by LPS induction and measured after 30 mins by Dissociation enhanced lanthanide fluoro-immuno assay. Type of data set: functional, cell-based. The method, boiled down: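 Whole blood was stimulated with LPS 100 ng/ml for 30 min. Phospho-Ser82 HSP27 and total HSP27 in lysates were read by DELFIA immunoassay.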

MAP kinase-activated protein kinase 2, sequence (P49137 whole entry, looked up): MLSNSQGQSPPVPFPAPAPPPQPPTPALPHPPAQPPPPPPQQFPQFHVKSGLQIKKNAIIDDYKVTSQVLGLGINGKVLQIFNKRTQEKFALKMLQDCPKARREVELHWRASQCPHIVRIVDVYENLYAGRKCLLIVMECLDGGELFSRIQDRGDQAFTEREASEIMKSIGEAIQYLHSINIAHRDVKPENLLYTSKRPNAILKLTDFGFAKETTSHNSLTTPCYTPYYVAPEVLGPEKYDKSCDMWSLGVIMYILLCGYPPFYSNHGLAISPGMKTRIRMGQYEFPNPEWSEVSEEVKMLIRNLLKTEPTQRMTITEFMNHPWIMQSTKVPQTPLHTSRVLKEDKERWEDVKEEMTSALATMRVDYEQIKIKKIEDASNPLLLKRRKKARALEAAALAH
Receptor-interacting serine/threonine-protein kinase 2, sequence (O43353 whole entry): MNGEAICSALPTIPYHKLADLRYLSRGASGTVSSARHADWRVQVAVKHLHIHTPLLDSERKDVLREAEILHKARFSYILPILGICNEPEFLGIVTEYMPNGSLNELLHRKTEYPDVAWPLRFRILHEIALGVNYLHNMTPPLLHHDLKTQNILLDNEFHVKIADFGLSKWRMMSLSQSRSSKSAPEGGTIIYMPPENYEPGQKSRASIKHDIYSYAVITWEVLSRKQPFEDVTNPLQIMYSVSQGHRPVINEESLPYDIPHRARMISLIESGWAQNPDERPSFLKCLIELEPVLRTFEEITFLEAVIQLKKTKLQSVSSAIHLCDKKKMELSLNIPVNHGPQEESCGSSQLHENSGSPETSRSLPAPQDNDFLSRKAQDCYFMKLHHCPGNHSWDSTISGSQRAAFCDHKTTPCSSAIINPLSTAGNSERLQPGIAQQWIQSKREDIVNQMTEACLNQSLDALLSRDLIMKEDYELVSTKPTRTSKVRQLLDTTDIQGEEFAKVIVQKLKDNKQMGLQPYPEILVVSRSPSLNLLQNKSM

As to `Cc1ccc(-c2ccc3c(ccc4sc5c(c43)NC[C@@H](C)NC5=O)n2)cn1`, the IC50 – broadly, the concentration needed to halve the response being measured – in data set [1] is > 25000 nM; in data set [4], 590 nM; in data set [5], 1970 nM; in data set [6], 428 nM; in data set [8], 1600 nM. For the same compound, the fIC50 in data set [2] is 126 nM. Moreover, in data set [3], the concentration at 5.5 h came to 4.2 µM. Besides, the bioavailability (commonly dose-corrected exposure relative to a reference, in per cent) in data set [7] was 46%.
